For four compounds, Kp and Papp (apical to basal) results are on record in ChEMBL document CHEMBL1681660, “6-amino-4-(pyrimidin-4-yl)pyridones: novel glycogen synthase kinase-3β inhibitors” (Bioorg Med Chem Lett, 2011).

Data set [1] is described as follows: Ratio of drug level in brain to plasma in Sprague-Dawley rat at 5 mg/kg, sc after 1 hr. The data set is classed as ADME, organism-based. More on the design: dose 5 mg/kg, route subcutaneous. The following applies: brain and plasma, read-out: BPR. Summed up:
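Male Sprague–Dawley rats (n = 3 per time point) received 5 mg/kg subcutaneously. Plasma (cardiac puncture after CO2 euthanasia), brain and CSF were collected at 0.5, 1, 2 and 4 h. Drug levels were measured by LC/MS/MS. Ratio is taken from the average brain and plasma concentrations at 1 h.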

In data set [2] the test system is MDR. Kind of data set: Permeability from apical to basolateral side of MDCK cells over expressing MDR. The following applies: dog, MDCK-MDR1.

Consider `COc1ccccc1[C@H]1CN(c2cc(-c3ccncn3)cc(=O)n2C)CCO1`, for which the Kp at 1 h in data set [1] was 1.86. With `Cc1cc(-c2cc(-c3ccccc3)nc(=O)[nH]2)ccc1O`, in data set [2], the Papp (apical to basal) amounted to 13.9 ×10⁻⁶ cm/s. For `Cn1c(N2CCC(O)(c3ccccc3)CC2)cc(-c2ccncn2)cc1=O`, in data set [1], the Kp at 1 h was 0.96. Still for that read-out and setting: the result for `COc1ccccc1CCNc1cc(-c2ccncn2)cc(=O)n1C` reads 0.35.
